One block for each compound: values may come before it. Calls of active or inactive are those of the source. The rule behind the calls is not given here.
What was measured:
[1] = biological target: T1, Mitogen-activated protein kinase; ERK1/ERK2 (Homo sapiens) (UniProt P27361+P28482); assay: Inhibition of ERK1/2 in serum starved/PMA-stimulated HEK293 cells assessed as reduction in RSK phosphorylation at T573 residues at 200 nM incubated for 30 mins by immunoblot analysis; format: cell-based
[2] = biological target: T1, Mitogen-activated protein kinase; ERK1/ERK2 (Homo sapiens); assay: Inhibition of ERK1/2 in serum starved/PMA-stimulated HEK293 cells assessed as reduction in RSK phosphorylation at S227 residues at 200 nM incubated for 30 mins by immunoblot analysis; format: cell-based
[3] = biological target: T1, Mitogen-activated protein kinase; ERK1/ERK2 (Homo sapiens); assay: Inhibition of ERK1/2 in serum starved/PMA-stimulated HEK293 cells assessed as reduction in RSK activity at 200 nM using crosstide as substrate incubated for 30 mins in presence of [32P]-ATP by liquid-scintillation counting method; format: cell-based
[4] = biological target: T1, Mitogen-activated protein kinase; ERK1/ERK2 (Homo sapiens); assay: Inhibition of ERK1/2 in serum starved/PMA-stimulated HEK293 cells assessed as reduction in ERK1/2 phosphorylation at T202/Y204 residues at 200 nM incubated for 30 mins by immunoblot analysis; format: cell-based
[5] = biological target: T1, Mitogen-activated protein kinase; ERK1/ERK2 (Homo sapiens); assay: Inhibition of ERK1/2 in serum starved/PMA-stimulated HEK293 cells assessed as reduction in RSK phosphorylation at S380 residues at 200 nM incubated for 30 mins by immunoblot analysis; format: cell-based
MEF [6] = assay: Inhibition of PI3K in serum starved Rictor knockout MEF cells assessed as reduction IGF1-stimulated AKT phosphorylation at Thr308 residue at 1 uM incubated for 20 mins by immunoblot analysis; format: cell-based; conditions: Mus musculus
In short: (§1)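 Wild-type, Rictor-, mLST8- or Sin1-knockout MEFs serum-deprived, pretreated 30 min with inhibitor, then stimulated with IGF-1 for 20 min. Lysates immunoblotted for Akt Thr308 phosphorylation. Three independent experiments.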

MEF [7] = assay: Inhibition of PI3K in serum starved mLST8 knockout MEF cells assessed as reduction IGF1-stimulated AKT phosphorylation at Thr308 residue at 1 uM incubated for 20 mins by immunoblot analysis; format: cell-based; conditions: Mus musculus; in short: as §1
MEF [8] = assay: Inhibition of PI3K in serum starved sin1 knockout MEF cells assessed as reduction IGF1-stimulated AKT phosphorylation at Thr308 residue at 1 uM incubated for 20 mins by immunoblot analysis; format: cell-based; conditions: Mus musculus; in short: as §1
HEK293 [9] = assay: Inhibition of PI3K in IGF1-stimulated HEK293 cells assessed as reduction in IGF1-stimulated PtdIns(3,4,5)P3 production at 2 uM pre incubated for 30 mins followed by IGF1-stimulation for 10 mins; format: cell-based; conditions: Homo sapiens
HEK293 [10] = assay: Inhibition of PI3K in serum starved HEK293 cells expressing GST-tagged-AKT1 S473D mutant assessed as reduction in IGF1-stimulated AKT1 phosphorylation at Thr308 residue at 1 uM incubated for 20 mins by immunoblot analysis; format: cell-based; conditions: Homo sapiens
In short: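 HEK-293 cells transfected with wild-type or S473D GST–Akt1. At 24 h, serum-starved 16 h, pretreated 30 min with inhibitor, then stimulated with IGF-1 for 20 min. Lysates immunoblotted for Thr308 phosphorylation. Three separate experiments.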

HeLa = assay: Inhibition of PI3K/mTOR in human HeLa cells assessed as reduction in NDRG1 phosphorylation incubated ay 1 uM for 30 mins by immunoblot analysis; format: cell-based
In short: (§2)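 HeLa cells or wild-type/knockout MEFs cultured in 10% serum and treated 30 min with inhibitor. Lysed in Tris lysis buffer and extracts immunoblotted with an antibody to NDRG1 phosphorylated at Thr346/356/366. Three experiments.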

MEF [11] = assay: Inhibition of PI3K in serum starved MEF cells assessed as reduction IGF1-stimulated AKT phosphorylation at Thr308 residue at 1 uM incubated for 20 mins by immunoblot analysis; format: cell-based; conditions: Mus musculus; in short: as §1
MEF [12] = assay: Inhibition of PI3K/mTOR in MEF cells assessed as reduction in NDRG1 phosphorylation incubated ay 1 uM for 30 mins by immunoblot analysis; format: cell-based; conditions: Mus musculus; in short: as §2
[13] = biological target: Serine/threonine-protein kinase mTOR (Mus musculus) (UniProt Q9JLN9); conditions: MEF, dose 100.0 nM, time 30.0 min
MEF [14] = assay: Induction of cell cycle arrest in mLST8 knockout MEF cells assessed as accumulation at S phase at 100 nM incubated for 1 to 3 days by propidium iodide staining based flow cytometric analysis (reference value: 59.7 +/- 0.49%); format: toxicity; conditions: mouse, 0.1 µM, time 1-3 day
[15] = biological target: Serine/threonine-protein kinase mTOR (Homo sapiens) (UniProt P42345); conditions: HEK293, dose 100.0 nM, time 30.0 min
MEF [16] = assay: Induction of cell cycle arrest in MEF cells assessed as accumulation at G1 phase at 100 nM incubated for 1 to 3 days by propidium iodide staining based flow cytometric analysis (reference value: 21.4 +/- 1.7%); format: toxicity; conditions: mouse, 0.1 µM, time 1-3 day
[17] = biological target: Serine/threonine-protein kinase mTOR (Mus musculus) (UniProt Q9JLN9); conditions: MEF, dose 100.0 nM, time 30.0 min; remark: listed apart in the source
[18] = biological target: Serine/threonine-protein kinase mTOR (Mus musculus) (UniProt Q9JLN9); conditions: MEF, dose 100.0 nM, time 30.0 min; remark: listed apart in the source
MEF [19] = assay: Induction of cell cycle arrest in mLST8 knockout MEF cells assessed as accumulation at G2 phase at 100 nM incubated for 1 to 3 days by propidium iodide staining based flow cytometric analysis (reference value: 14.1 +/- 0.69%); format: toxicity; conditions: mouse, 0.1 µM, time 1-3 day
[20] = biological target: Serine/threonine-protein kinase mTOR (Mus musculus) (UniProt Q9JLN9); conditions: MEF, dose 100.0 nM, time 30.0 min; remark: listed apart in the source
MEF [21] = assay: Induction of cell cycle arrest in mLST8 knockout MEF cells assessed as accumulation at G1 phase at 100 nM incubated for 1 to 3 days by propidium iodide staining based flow cytometric analysis (reference value: 22.2 +/- 0.59%); format: toxicity; conditions: mouse, 0.1 µM, time 1-3 day
[22] = biological target: Serine/threonine-protein kinase mTOR (Homo sapiens) (UniProt P42345); conditions: HeLa, dose 100.0 nM, time 30.0 min
[23] = biological target: Serine/threonine-protein kinase mTOR (Homo sapiens) (UniProt P42345); conditions: HEK293, dose 100.0 nM, time 30.0 min; remark: listed apart in the source
[24] = biological target: Serine/threonine-protein kinase mTOR (Mus musculus) (UniProt Q9JLN9); conditions: MEF, dose 100.0 nM, time 30.0 min; remark: listed apart in the source
MEF [25] = assay: Induction of cell cycle arrest in MEF cells assessed as accumulation at S phase at 100 nM incubated for 1 to 3 days by propidium iodide staining based flow cytometric analysis (reference value: 61.5 +/- 0.78%); format: toxicity; conditions: mouse, 0.1 µM, time 1-3 day
MEF [26] = assay: Induction of cell cycle arrest in MEF cells assessed as accumulation at G2 phase at 100 nM incubated for 1 to 3 days by propidium iodide staining based flow cytometric analysis (reference value: 15.4 +/- 2.04%); format: toxicity; conditions: mouse, 0.1 µM, time 1-3 day

T1 sequence (P27361 whole entry, looked up): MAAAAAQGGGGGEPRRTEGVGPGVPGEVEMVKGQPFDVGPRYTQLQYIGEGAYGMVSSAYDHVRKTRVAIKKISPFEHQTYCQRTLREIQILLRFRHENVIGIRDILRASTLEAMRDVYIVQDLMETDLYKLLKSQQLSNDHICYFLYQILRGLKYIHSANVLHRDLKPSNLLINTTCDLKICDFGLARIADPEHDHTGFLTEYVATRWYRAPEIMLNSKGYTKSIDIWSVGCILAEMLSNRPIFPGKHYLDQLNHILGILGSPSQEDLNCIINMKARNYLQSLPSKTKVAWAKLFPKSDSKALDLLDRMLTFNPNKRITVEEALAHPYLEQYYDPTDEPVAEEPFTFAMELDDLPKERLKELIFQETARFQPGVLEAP
T1 sequence (P28482 whole entry, looked up): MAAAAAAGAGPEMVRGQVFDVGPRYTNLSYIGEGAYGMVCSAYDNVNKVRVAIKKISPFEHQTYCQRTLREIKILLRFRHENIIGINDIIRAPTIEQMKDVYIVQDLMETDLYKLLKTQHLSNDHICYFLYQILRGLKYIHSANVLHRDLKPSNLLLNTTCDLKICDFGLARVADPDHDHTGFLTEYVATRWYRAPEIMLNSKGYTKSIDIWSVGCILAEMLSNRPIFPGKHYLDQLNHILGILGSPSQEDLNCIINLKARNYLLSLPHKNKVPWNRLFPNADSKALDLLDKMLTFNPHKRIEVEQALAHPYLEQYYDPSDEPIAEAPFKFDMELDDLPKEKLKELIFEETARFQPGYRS

inhibition [1]: Active | inhibition [2]: Active | inhibition [3]: Active | inhibition [4]: Active | inhibition [5]: Active
SMILES: O=C(NOCC(O)CO)c1ccc(F)c(F)c1Nc1ccc(I)cc1Cl (configuration not stated)

SMILES: Oc1cccc(-c2nc(N3CCOCC3)c3oc4ncccc4c3n2)c1
inhibition (MEF [6]): Active | inhibition (MEF [7]): Active | inhibition (MEF [8]): Active | inhibition (HEK293 [9]): Active | inhibition (HEK293 [10]): Active | inhibition (HeLa): Active | inhibition (MEF [11]): Active | inhibition (MEF [12]): Active

inhibition [13]: Active | inhibition [15]: Active | inhibition [17]: inactive | inhibition [18]: Active | inhibition [20]: Active | inhibition [22]: inactive | inhibition [23]: Active | inhibition [24]: Active
SMILES: CO[C@H]1C[C@@H]2CC[C@@H](C)[C@@](O)(O2)C(=O)C(=O)N2CCCC[C@H]2C(=O)O[C@H]([C@H](C)C[C@@H]2CC[C@@H](O)[C@H](OC)C2)CC(=O)[C@H](C)/C=C(\C)[C@@H](O)[C@@H](OC)C(=O)[C@H](C)C[C@H](C)/C=C/C=C/C=C/1C [SIROLIMUS]
Activity (MEF [14]): 46.5% | Activity (MEF [16]): 29.8% | Activity (MEF [19]): 14.4% | Activity (MEF [21]): 35.8% | Activity (MEF [25]): 56.7% | Activity (MEF [26]): 11.2%

Source: ChEMBL document CHEMBL5678799 (Biochem J, 2009)
